Calls of active or inactive are those of the source. No cut-off for these calls is given here. Bounds are passed on as bounds.

Test [1] can be described thus: Induction of differentiation in human HL60-G cells assessed as CD11b expression. The format is functional. The method, boiled down:
(§1)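 HL60-G33 cells in RPMI 1640 with 10% bovine calf serum at 37 °C, 5% CO2, given compounds in fresh medium (ethanol vehicle); 1,25D at 0.1, 1 and 10 nM. 1×10^6 cells washed twice in PBS, stained on ice for 45 min with MO1-FITC (CD11b) and MY4-RD1 (CD14), then washed. Flow cytometry with acquisition set on isotype controls.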

Test [2] is described as follows: Induction of differentiation in human HL60-G cells assessed as CD14 expression. The format is functional. The method, boiled down:
as §1

Test [3] can be described thus: Induction of differentiation in human HL60-G cells assessed as CD11b expression relative to 1-alpha,25-dihydroxyvitamin D3. The format is functional. The method, boiled down:
as §1

Test [4] is described as follows: Induction of differentiation in human HL60-G cells assessed as CD14 expression relative to 1-alpha,25-dihydroxyvitamin D3. It is filed as functional. The method, boiled down: as §1
Test [5] can be described thus: (§2) Induction of CYP24 mRNA expression in human HL60-G cells at 1 nM after 12 hrs relative to 1-alpha,25-dihydroxyvitamin D3. It is filed as functional. The method, boiled down: (§3)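 HL60-G33 cells exposed to 1 nM compound for 12 h. Total RNA from 5×10^6 cells was DNase-treated, and 1 μg was reverse transcribed with MuLV RT and oligo-d(T). CYP24 transcript measured by SYBR green real-time PCR on a LightCycler with ARP0 as internal control. Values normalized to 1,25D treatment.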

Test [6] can be described thus: Cell cycle arrest in HL60-G cells assessed as accumulation at G1 phase after 48 to 72 hrs. It is filed as functional, cell-based. The note with it: Homo sapiens. The method, boiled down: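 HL60-G33 cells in RPMI 1640 with 10% bovine calf serum, 37 °C, 5% CO2, given compounds in fresh medium (ethanol vehicle) for 48 and 72 h over increasing concentrations. 1×10^6 cells fixed in 75% ethanol at -20 °C overnight, treated with RNase A 100 U/mL at 37 °C for 1 h, stained with propidium iodide 10 μg/mL. Flow cytometry; G1/S ratio.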

For test [7], the system named is HL60-40AF. Nature of the test: Induction of differentiation in 1-alpha,25-dihydroxyvitamin D3 resistant human HL60-40AF cells. The format is functional, cell-based. The method, boiled down:
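Differentiation-resistant HL60-40AF subclone adapted to grow in 1,25D, cultured in RPMI 1640 with 10% bovine calf serum. Compounds given in fresh medium with ethanol vehicle; 1,25D at 10 and 100 nM. 1×10^6 cells washed in PBS, stained on ice for 45 min with MY4-RD1 (CD14) and MO1-FITC (CD11b). Read by flow cytometry, gated on isotype controls.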

Test [8] concerns HL60-G. Described as §2. It is filed as functional. The method, boiled down:
as §3

For the compound `C=C1/C(=C\C=C2/CCC[C@@]3(C)C2CC[C@@H]3[C@]2(CC#CC(O)(C(F)(F)F)C(F)(F)F)C[C@H]2CCC(C)(C)O)C[C@@H](O)C[C@@H]1O` (stereo partly specified), the results for the ED20 in test [1] and in test [2] were 0.52 nM and 0.24 nM, respectively. The figures for the Activity in test [3] and in test [4] were 2.31 and 2.38, respectively. In addition, in test [5], the Fold change was 30. For the same compound, the outcome in test [6] and in test [7] was Active.

As to `C=C1/C(=C\C=C2/CCC[C@@]3(C)C2CC[C@@H]3[C@H](C)CCCC(C)(C)O)C[C@@H](O)C[C@H]1O` (stereo partly specified), the ED20 turned out to be 1.2 nM in test [1] and 0.57 nM in test [2].

On to `CC(C)(O)CC[C@@H]1C[C@@]1(CC#CC(O)(C(F)(F)F)C(F)(F)F)[C@H]1CCC2/C(=C/C=C3C[C@@H](O)C[C@H](O)C3)CCC[C@@]21C` (stereo partly specified), for which the ED20 in test [1] is 1.17 nM; in test [2] it was 0.46 nM. Moreover, the Activity in test [3] was 1.03; in test [4] it was 1.24. In test [5], this compound registered a Fold change of 2.5. Besides, the outcome in test [7] was Active.

With `CC(C)(O)CCC[C@@]1([C@H]2CCC3/C(=C/C=C4C[C@@H](O)C[C@H](O)C4)CCC[C@@]32C)C[C@H]1CCC(C)(C)O` (stereo partly specified), the ED20 in test [1] turned out to be 98.75 nM; in test [2] it was 66.03 nM. Further, the Activity in test [3] came out at 0.01; in test [4] it was 0.009.

As for `C=C1/C(=C\C=C2/CCC[C@@]3(C)C2CC[C@@H]3[C@]2(CCCC(C)(C)O)C[C@H]2CCC(C)(C)O)C[C@@H](O)C[C@@H]1O` (stereo partly specified), the ED20 is 19.75 nM in test [1] and 9.97 nM in test [2]. The Activity in test [3] amounted to 0.06. Also, the result in test [8] was inactive.

Regarding `C=C1/C(=C\C=C2/CCC[C@@]3(C)C2CC[C@@H]3[C@]2(CCCC(C)(C)O)C[C@H]2CCC(C)(C)O)C[C@@H](O)C[C@H]1F` (stereo partly specified), the ED20 in test [2] is above 500 nM. Besides, the Activity in test [3] was below 0.002; in test [4] it was below 0.001.

The record behind these values is ChEMBL document CHEMBL1148694, “Calcitriol derivatives with two different side-chains at C-20. Part 4: further chain modifications that alter VDR-dependent monocytic differentiation potency in human leukemia cells” (2007).
